Assay results collected from several papers.
Target: Serine/threonine-protein kinase 24 (STK24, Homo sapiens, UniProt Q9Y6E0)

O=C(c1ccc(Nc2nccc(-c3cc4ccccc4s3)n2)cc1)N1CCC(N2CCCC2)CC1  remaining binding (binding, competition with immobilised ligand; 1 µM): 83%
Cc1cnn2ncc(-c3ccnc(N(C)C)n3)c2c1  remaining binding (binding; 1 µM): 98%
FC(F)(F)Oc1cccc(-c2cnc3ccc(-c4ccncc4)nn23)c1  remaining binding (cell-free assay, competition with immobilised ligand; 5 µM): 86%
O=C(NCC1CCOCC1)c1n[nH]cc1NC(=O)c1c(F)cccc1F  remaining binding (binding, competition with immobilised ligand; 1 µM): 89%
CN(C)c1nccc(-c2cnn3ncccc23)n1  remaining binding (binding; 1 µM): 100%
C[C@H](c1cccc(C#N)c1)n1cc(Cl)cc(C(N)=O)c1=N  remaining binding (cell-free assay, competition with immobilised ligand; 1 µM): 89%
C[C@@H]1CCN(c2nccc(-c3cnn4ncccc34)n2)C1  remaining binding (binding; 1 µM): 63%
CN(C(=O)c1ccccc1)c1cc(N(C)c2ccc3c(c2)CCc2ccc(C(=O)NCCN4CCOCC4)cc2C3=O)ccc1F  remaining binding (cell-free assay, competition with immobilised ligand; 1 µM): 100%
O=C(c1ccc(Nc2ncc(Cl)c(-c3ccc(Cl)s3)n2)cc1)N1CCC(N2CCCC2)CC1  remaining binding (binding, competition with immobilised ligand; 1 µM): 44%
N[C@H]1CCN(c2nccc(-c3cnn4ncccc34)n2)C1  remaining binding (binding; 1 µM): 83%
CS(=O)(=O)NCC[C@H](NC(=O)c1cncc2c1cnn2-c1ccc(F)cc1)c1ccnc(S(C)(=O)=O)c1  remaining binding (cell-free assay, competition with immobilised ligand; 1 µM): 100%
CNC(=O)[C@@H]1CC[C@@H](n2c(-c3ccc4cnccc4c3)nc3ccc(C(=O)NCc4cccc(C(N)=O)c4)cc32)C1  remaining binding (binding, competition with immobilised ligand; 1 µM): 100%
F[C@@H]1CCN(c2nccc(-c3cnn4ncccc34)n2)C1  remaining binding (binding; 1 µM): 93%
O=C(NCCCN1CCOCC1)c1ccc(Nc2nccc(-c3cc4ccccc4s3)n2)cc1  remaining binding (binding, competition with immobilised ligand; 1 µM): 39%
CN(CCCC(F)(F)F)c1nccc(-c2cnn3ncccc23)n1  remaining binding (binding; 1 µM): 100%
FC(F)(F)c1ccc2c(c1)nc(-c1cccnc1)n2C1CC1  remaining binding (cell-free assay, competition with immobilised ligand; 1 µM): 100%
CCN1CCN(Cc2ccc(C(=O)Nc3ccc(C)c(Oc4ccc5c(c4)CC(=O)N5)c3)cc2C(F)(F)F)CC1  remaining binding (binding, competition with immobilised ligand; 1 µM): 94%
O=C(NC[C@@H]1[C@H]2CN(C(=O)OCc3cc(C(F)(F)F)cc(C(F)(F)F)c3)C[C@@H]12)c1ccc2[nH]nnc2c1  remaining binding (cell-free assay, competition with immobilised ligand; 1 µM): 90%
COc1ncc2cc3ccccc3nc2c1C#N  remaining binding (cell-free assay, competition with immobilised ligand; 5 µM): 97%
